# Screens from PubChem.
# A selection: hits, their analogues and other compounds. The true share with any hit is near 8.9%.
# HSV augment: HSV replication enhancement | actives 0.005% (n = 220,000) | maximum fold increase | HSV replication augmentation in cells, fold increase; in the data active = maximum fold increase above about 1.5; tested in PC3 cells
# b-catenin transl: beta-catenin nuclear translocation modulation. HeLa beta-catenin nuclear translocation, immunofluorescence imaging. nuclear translocation activity, % at 5 µM. actives 0.3% (n = 190,000);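 active = nuclear translocation activity above 50% at 5 µM, with a well cell count of 50 or more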;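 note: per-cell ratio of nuclear to cytoplasmic median beta-catenin stain intensity; plate controls were DMSO negative control for no effect and GSK-3 inhibitor IX positive control for full effect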
#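 test system = HeLa cells, endogenous beta-catenin | dosing = single 5 µM dose plus 0.02–20 µM confirmation series | times = compound treatment 24 h, 37°C, 5% CO2 | technique = beta-catenin immunofluorescence imaging with DAPI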
# Lmaj promast: reduces viability of Leishmania major promastigotes. resazurin fluorescence viability. inhibition, % at 10 µM. actives 9% (n = 200,000). AID 1063; in the data active = inhibition above about 50%;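 note: promastigotes grown with compound for 44 hours at 28 °C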
# Dynein transport: dynein cargo transport inhibition | 3617.4 mouse cells, GR-EGFP nuclear translocation imaging; test concentration mostly 20 µM; stimulated with dexamethasone, 1 µM; active compounds read low | z-score, hits read low | actives 0.47% (n = 220,000) | AID 1381;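 active = plate z-score of nuclear minus cytoplasmic receptor signal below a set negative limit, without overly bright fluorescence or cell loss, cut at about -3.5 in these data, passing the limit was not always enough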;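 note: z-score of nuclear minus cytoplasmic ring GR-EGFP intensity difference per well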
#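 medium = tetracycline-free induction medium containing charcoal-stripped FBS | also added = 1.0 µM final dexamethasone stimulus | schedule = 48 h induction, 1 h compound, 30 min dex at 37 °C | technique = fixed, Hoechst-stained cells imaged at 10x for EGFP | measure = GR-EGFP nuclear translocation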
# MT stabilizer: microtubule stabilizers in HeLa cells. actives 0.83% (n = 200,000). AID 2205. % tubulin-high responders, % at 10 µM. HeLa tubulin immunostaining HCS, 24 h; share of cells brighter than vehicle mean+2SD;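 active = plate Z-score above 3 for both tubulin-high and condensed-nucleus cell shares, with cell loss under 80%, at 10 µM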;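 note: anti alpha tubulin signal scored within the nucleus-defined area of each cell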
# Active calls of the source: *; i = inactive; ? = inconclusive; · = not tested or not shown.
SMILES,HSV augment,b-catenin transl,Lmaj promast,Dynein transport,MT stabilizer
S=C1NC[C@H](Cc2ccccc2)N1CCc1cccc2ccccc12,i,-2,·,-0.15,·
COCCNc1nnc(SCC(=O)Nc2cc(-c3ccccc3)nn2-c2ccccc2)s1,i,0,-5,-0.51,2
COc1ccc(/C=N\NC(=S)SCN2C(=O)C3CCC(C)(C2=O)C3(C)C)cc1 (centres undefined),?,·,5,1.7,1
COc1ccc2c(C)nc(Nc3nc(C)c(C)c(=O)[nH]3)nc2c1,i,6,100*,0.86,11
COc1ccc(CC/C(=N\O)C2(O)CCCCC2)cc1,i,0,6,0.87,6
Cc1ccc(-n2nnnc2SCc2nc3sc(C)c(C)c3c(=O)[nH]2)cc1,i,3,58*,-1,2
CC(=O)c1cccc(CN2CCN(CC=C(C)C)C(CCO)C2)c1 (centres undefined),i,2,·,0.43,·
O=C1NC(c2ccncc2)Nc2ccccc21 (centres undefined),i,-1,-10,-0.045,2
COc1ccc(CC2(CO)CCN(Cc3cnc(-c4ccccc4C)nc3)CC2)cc1,i,0,-5,-0.57,1
CC(Sc1nc(N(C)C)nc(N2CCOCC2)n1)C(=O)Nc1ccccc1 (centres undefined),i,0,63*,1.8,4
COc1ccc(C2CC(=O)C3=C(C2)Nc2ccccc2NC3c2coc3ccccc3c2=O)cc1OC (centres undefined),i,-1,93*,0.33,3
Cn1c(SCC(=O)NC(=O)NCc2ccco2)nnc1C(F)(F)F,·,·,-7,-0.4,2
COc1ccccc1C1CC(c2ccccc2)=NN1C(=S)Nc1ccccc1 (centres undefined),i,1,79*,-1.1,5
Cc1ccc(C(=O)CN(C(=O)c2ccc(Cl)cc2)N2C(=O)c3ccccc3C2=O)cc1,i,1,-16,-1.1,3
CC(C)Cn1c(=O)c(C(=O)Nc2ccccc2S(N)(=O)=O)c(O)c2ccccc21,i,1,-6,0.36,4
O=C1CSC(c2cccc(Cl)c2Cl)N1c1ccccn1 (centres undefined),i,0,91*,1.7,1
COc1ccc2nc(SCC(=O)N3CCCCC3)c(C#N)cc2c1,i,1,58*,-2.4,2
Cc1cnc(-c2nnc(N(C)C(=O)C3CCOC3)s2)cn1 (centres undefined),·,0,-1,-1.2,3
COc1ccc(C2CC(c3ccccc3)=NN2C(=S)Nc2ccccc2)cc1 (centres undefined),i,-3,37,0.14,2
COC(=O)C1C(=O)NCC1c1ccccc1 (centres undefined),·,-6,-7,-0.035,3
CN(C)CCCCOc1ccc(Br)cc1Cl,i,0,96*,1.7,4
CCCCCCCCCCCCCCCC[n+]1cccc2ccccc21,i,50,100*,-5.2*,73
COc1ccc(N(CC(=O)NCCC2=CCCCC2)S(=O)(=O)c2ccc(C)cc2)cc1OC,i,-1,85*,0.65,3
CC(c1nnnn1C(C)(C)C)N(Cc1cccnc1)Cc1ccccc1Cl (centres undefined),i,0,96*,-0.11,2
O=C(CSc1ccccn1)Nc1nc2ccccc2s1,i,·,46,0.51,0
SMILES,HSV augment,b-catenin transl,Lmaj promast,Dynein transport,MT stabilizer
Cc1cc(C)nc(N/N=C/c2ccccc2OCc2ccc([N+](=O)[O-])cc2)n1,i,1,7,0.077,2
O=C(NN(c1ccccc1)c1ccccc1)c1ccc([N+](=O)[O-])o1,i,4,85*,-0.91,12
Cc1cc(C)c(OCC(=O)Nc2nnn(C)n2)c(Br)c1,i,3,1,0.13,3
CCOC(=O)Cc1cc(=O)n2[nH]c(C)c(-c3ccccc3)c2n1,i,·,-9,-0.35,2
Cc1ccc(CN2CCC(c3nc4ccc(Cl)cc4[nH]3)CC2)cc1,i,2,92*,-0.21,3
CC1=[N+](C)c2ccc3ccccc3c2C1(C)C,·,-2,93*,-0.63,18
CCn1ccnc1CN1CCc2c([nH]c3ccccc23)C1C(C)(C)C (centres undefined),i,-1,52*,2,4
Cc1nonc1OCCNCCNc1ccc([N+](=O)[O-])cc1Cl,i,0,87*,1.1,2
CCc1c(C)nc(Nc2nc(C)c3ccc(OC)cc3n2)[nH]c1=O,i,·,94*,0.81,1
Cc1c(C)n(CCC#N)c2ccc(Cl)cc12,i,-3,-5,-0.34,7
COc1ccc(-n2nc([N+](=O)[O-])c(=NCCc3ccccc3)n2O)cc1,i,0,96*,-0.83,2
O=C(Nc1nc(-c2ccccn2)cs1)c1ccc2c(c1)OCCO2,·,-2,99*,0.17,4
CCc1ccc2nc(Nc3nc(COC)cc(=O)[nH]3)nc(C)c2c1,i,0,12,-0.65,2
COc1cc(CNCc2ccccn2)ccc1OCc1ccc(Cl)cc1Cl,i,2,99*,-0.33,5
CCOC(=O)N1CCN(C(=O)c2ccc3c(c2)sc2nc(-c4ccc(OC)cc4)cn23)CC1,i,-1,98*,0.91,6
Cc1ccc(C)c(NC(=O)CSc2ccc(-c3cccs3)nn2)c1,i,-2,4,0.47,7
O=C(Nc1ccc(F)cc1)c1nc[nH]c1C(=O)Nc1ccc([N+](=O)[O-])cc1,i,-5,92*,1.7,3
Cc1ccc(N2C(=O)C3NN=C(C(=O)OCc4ccccc4)C3C2=O)cc1 (centres undefined),i,-4,-9,-0.098,6
CCOc1ccc(CN2CCN(Cc3cnc(-c4ccccc4)s3)CC2CCO)cc1 (centres undefined),i,1,86*,-0.38,1
COC(=O)c1ccc(N/C(=N/S(=O)(=O)c2ccccc2)c2ccccc2)cc1,i,4,11,1.3,2
COc1ccc(C2C(C#N)=C(N)N(c3cccnc3)C3=C2C(=O)CC(C)(C)C3)cc1OC (centres undefined),i,-3,-8,0.76,3
CC(=O)c1cccc(NC(=O)c2c(C)nn(-c3ccccc3)c2Cl)c1,i,1,0,-0.11,3
C=CCn1c(-c2ccccc2)nc2nc3ccccc3nc21,i,0,4,-0.027,2
O=C1CSC(c2ccccc2F)N1CCN1CCCCC1 (centres undefined),i,-8,78*,-0.35,5
CCOc1ccc(NC(=O)[C@@H](NC(=O)OCc2ccccc2)[C@@H](C)CC)cc1,i,-2,16,-0.75,5
COc1ccccc1N1CCN(C(=O)COc2ccc(Cl)cc2Br)CC1,i,8,3,-0.72,23
CC(C)(C)C1CCC(OCC(O)CN2CCN(c3ccccc3)CC2)CC1 (centres undefined),i,0,91*,2.6,3
CCS(=O)(=O)N1CCN(c2ccc(C(=O)NC3C4CC5CC(C4)CC3C5)cc2[N+](=O)[O-])CC1 (centres undefined),i,1,52*,0.33,2
Cc1cc(S(=O)(=O)N2CCN(C(=O)CCC(=O)N3CCOCC3)CC2)ccc1Br,i,-2,·,-0.79,·
